Bioassay records from PubChem.
Lung fibro prol: blocks proliferation of human lung fibroblasts | LL 47 human lung fibroblast viability, ATP luminescence; stronger effect = lower value | viability, % at 10 µM | 1.1% of 85,000 active;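 active = viability at or below 50% in the single dose screen; inactive = viability above 50%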;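 note: compound exposure lasted 72 h before the ATP readout; 100% = median luminescence of untreated cell-only wells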
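Signal: luminescent ATP detection, CellTiter-Glo; assay system: LL 47 human lung fibroblasts; input: 1,150 cells/well; incubation: overnight cell rest, 72 h compound treatment at 37 °C; measure: % viability versus median cells-only luminescence; medium: IMEM growth medium with 15% fetal bovine serum; dosing: compound addition at 0.1% DMSO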
HUVEC prolif 384: blocks proliferation of human endothelial cells; 1.1% of 86,000 active; HUVEC proliferation, CellTiter-Glo luminescence, 72 h; stronger effect = lower value; viability, % at 10 µM (by protocol);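 active = viability at or below 30%; inactive = viability above 30%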;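 note: 100% = median luminescence of DMSO-only cell control wells on each plate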
bCat KO growth: beta-catenin-lacking colon tumor cell growth suppression | 1.5% of 140,000 active | HCT116 beta-catenin knockout viability, CellTiter-Glo, 60 h; stronger effect = lower value | viability, % at 10 µM;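 active = viability at or under a set limit, the compound median less 4 SD, cut at about 6% in these data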;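 note: 0% = Hyamine 1622 control at 20 µM and 100% = untreated cell control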
PTEN del growth: PTEN-deleted cell growth suppression; HCT116 PTEN-null viability, CellTiter-Glo, 60 h; stronger effect = lower value; viability, % at 10 µM; 1.2% of 140,000 active; AID 827;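 active = viability at or below a set limit, 4 SD under the median of all tested compounds, cut at about 3.7% in these data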;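 note: PTEN knockout HCT116 line with beta catenin targeted HCT116 as companion control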
H69AR growth 86K: blocks growth of human H69AR lung tumor cells; H69AR lung tumor viability, ATP luminescence, 72 h; stronger effect = lower value; 6% of 85,000 active; viability, % at 10 µM;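 active = viability at or below 40%; inactive = viability above 40%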;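 note: multidrug resistant small cell line overexpressing MRP-1 efflux transporter; 100% = mean luminescence of untreated control wells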
* = called active by the depositor; / = not tested or not shown. This is one part of a sample in which hits are shown more often than they occur.

SMILES | Lung fibro prol | HUVEC prolif 384 | bCat KO growth | PTEN del growth | H69AR growth 86K
CCOC(=O)c1c(CN2CCN(CCO)CC2)n(C)c2cc(Br)c(OC)cc12 | 71.6 | 45.5 | 54.0 | 41.2 | 16.5*
Cc1nn(C(C)C(=O)N2CCc3ccccc32)c(C)c1[N+](=O)[O-] (stereo not drawn) | / | / | 78.0 | 82.2 | /
Cc1cc(NC(=O)CSc2nc3sc(C)c(C)c3c(=O)n2C2CCCC2)no1 | 14.6* | 44.6 | 88.9 | 84.8 | 15.2*
COc1ccc(/C=N/N2CCN(c3ccccc3OC)CC2)cc1OC | / | / | 103.2 | 99.7 | /
Cc1cc(Br)ccc1OCCCCN1CCC(C)CC1 | / | / | 44.6 | 53.4 | /
COc1nnc(-c2ccc(N3CCCCC3)c(NC(=O)C3CCCCC3)c2)c2ccccc12 | 98.1 | 65.6 | 11.3 | 11.8 | 8.7*
Cc1ccc(S(=O)(=O)N2CCN(C(=O)CN3CCOCC3)C2c2ccccc2)cc1 (stereo not drawn) | 98.5 | 79.9 | 81.2 | 76.8 | 7.1*
CCOC(=O)c1sc(=NC(=O)c2cc(OC)c(OC)c(OC)c2)n(C)c1C | 97.4 | 92.3 | 22.0 | 13.4 | 11.1*
Cn1cc(C2NC(=O)c3c(sc4c3CCCC4)N2)c2ccccc21 (stereo not drawn) | 90.7 | 84.8 | / | / | 28.0*
Cc1ccc(NC(=O)CSc2nnc(-c3ccc(S(=O)(=O)N4CCOCC4)cc3)n2C)cc1 | 96.6 | 101.9 | 98.7 | 109.5 | 97.5
O=C(NC1CCCCC1)Sc1ccc(Cl)cc1 | 82.9 | 61.9 | 66.1 | 32.7 | 36.0*
CNCC(O)Cn1c(C(F)(F)F)nc2ccccc21 (stereo not drawn) | 106.2 | 99.2 | 87.9 | 85.4 | 90.8
CCCCCN1CSC(=S)N(Cc2ccccc2)C1 | / | / | 5.6* | 3.3* | /
COc1ccc(C(=O)C(OC(=O)c2ccccc2)c2ccccc2)cc1 (stereo not drawn) | / | / | 80.2 | 89.7 | /
CC1(C)C2CC=C(/C=N/NC(=O)c3ccc(O)cc3)C1C2 (stereo not drawn) | / | / | 94.8 | 91.3 | /
COc1cc2ccc(=O)oc2c(O)c1OCC=C(C)C | 99.6 | 87.8 | 79.8 | 93.3 | 36.7*
COCCn1c(COc2ccc(C)cc2)nc2ccccc21 | 106.2 | 101.5 | 70.5 | 69.6 | 95.8
O=C(NO)c1ccc(C(=O)N(C2CCCCC2)C2CCCCC2)cc1 | 86.2 | 82.8 | 66.6 | 71.3 | 13.7*
CN(C)CCCN1c2ccccc2CCc2ccc(Cl)cc21 | 63.9 | 59.0 | 1.7* | 1.6* | 95.7
COc1ccc(-c2cc(C(=O)Nc3cc(C)n(Cc4ccc(Cl)cc4)n3)no2)cc1OC | 105.7 | 46.3 | 77.5 | 69.7 | 14.5*
CCOC(=O)c1cccc(NC(=O)c2cncc(Br)c2)c1 | / | / | 95.6 | 94.7 | /
CCOc1cccc(C(=O)Nc2cccc(-c3nnc(-c4ccc(C)cc4)o3)c2)c1 | 37.4* | 17.1* | 1.7* | 3.1* | /
COC(=O)c1ccc2c(c1)C(C)(C)C(/C=C/c1ccc(OC)c(OC)c1OC)=[N+]2C | 6.5* | 5.3* | 4.9* | 0.6* | 4.1*
Cc1ccc(NC(=O)CSc2nnc(C(F)(F)F)n2C)cc1[N+](=O)[O-] | / | / | 107.3 | 104.4 | /
CCOc1ccccc1C1CC(=O)NC(SCC(=O)Nc2nccs2)=C1C#N (stereo not drawn) | / | / | 93.4 | 80.8 | /
SMILES | Lung fibro prol | HUVEC prolif 384 | bCat KO growth | PTEN del growth | H69AR growth 86K
CCc1nc(Sc2nc(C)cc(C)n2)c2oc3ccccc3c2n1 | 79.3 | 102.2 | 71.7 | 64.5 | 5.3*
Clc1ccc(-c2csc(N3CCN(c4ccccc4)CC3)n2)cc1 | 103.9 | 75.3 | 107.2 | 103.2 | 39.9*
NC(=O)Cn1c(=O)n(C2CCCCC2)c(=O)c2c3c(sc21)CCCCC3 | / | / | 68.6 | 34.1 | /
Cc1ccc(S(=O)(=O)N2C(=O)CCC2C(=O)Nn2cnnc2)cc1 (stereo not drawn) | 102.8 | 100.0 | 106.2 | 99.9 | 73.4
CN(C)S(=O)(=O)c1ccc(S(=O)(=O)Nc2ccc3c(c2)oc2ccccc23)cc1 | 101.7 | 73.2 | 95.6 | 89.0 | 84.7
Cc1ccc(Cn2c(=N)n(CC(O)c3ccco3)c3ccccc32)cc1 (stereo not drawn) | 90.0 | 91.6 | 61.9 | 58.4 | 72.8
CCCc1ccc(OCc2ccc(C(=O)N3CCN(c4ccccn4)CC3)o2)c(OC)c1 | 93.2 | 58.9 | 50.5 | 48.4 | 60.9
O=C(Cc1ccccc1)NC1c2ccccc2-c2ccccc21 | / | / | 97.2 | 94.1 | /
c1ccc(OCCOCCN2CCN(C(c3ccccc3)c3ccccc3)CC2)cc1 | / | / | 52.0 | 58.0 | /
O=C(COc1ccc(Cl)cc1Cl)NCc1ccncc1 | / | 105.5 | 94.2 | 87.4 | 26.9*
